pKi: −log10 of the molar value. Activity calls are given as the source filed them. The rule behind the calls is not given here.
Assays:
Mus musculus [1] = test: Inverse agonist activity was evaluated by Mouse pentylenetetrazole (PTZ) proconvulsant activity test; by administering 75 mg/kg convulsive dose of PTZ, 1 hr after oral administration of test compound; type: functional
How it was run: (§1)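 Male mice, 8-16 per group. Test compound given po, followed 1 h later by a subconvulsive dose of PTZ (75 mg/kg sc). Tonic convulsions and death were scored over a 2-h observation.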

Mus musculus [2] = test: Inverse agonist activity was evaluated by Mouse pentylenetetrazole (PTZ) proconvulsant activity test at 25.87-58.54 mg/kg by administering 75 mg/kg convulsive dose of PTZ, 1 hr after oral administration of test compound; type: functional; how it was run: as §1
Mus musculus [3] = test: Inverse agonist activity was evaluated by Mouse pentylenetetrazole (PTZ) proconvulsant activity test at 14.6-34.51 mg/kg by peroral administration of 90 mg/kg convulsive dose of PTZ.; type: functional; settings: route oral
[4] = molecular target: GABA-A receptor; anion channel; test: Displacement of [3H]diazepam from rat cerebral cortex benzodiazepine receptor; type: tissue-based
Mus musculus [5] = species: Mus musculus; test: Activity in mouse pentylenetetrazole convulsant test.; type: functional
How it was run: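 Male mice, 8-16 per group. Test compound dosed orally 1 h before sc PTZ, either a convulsive 125 mg/kg (protection) or a subconvulsive 75 or 90 mg/kg (potentiation). Animals were watched 2 h for tonic convulsions and death. ED50 came from probit analysis.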

Mus musculus [6] = test: Inverse agonist activity was evaluated by Mouse pentylenetetrazole (PTZ) proconvulsant activity test; by peroral administration of 90 mg/kg convulsive dose of PTZ; inactive to 10 mg/kg administered intravenously; type: functional, organism-based
Mus musculus [7] = test: Agonist activity was evaluated by mouse pentylenetetrazole (PTZ) convulsant test; inactive to 10 mg/kg administered intravenously; type: functional, organism-based; design: dose 10 mg/kg
Mus musculus [8] = test: Inverse agonist activity was evaluated by mouse pentylenetetrazole (PTZ) proconvulsant activity test at 10 mg/kg by peroral administration of 90 mg/kg convulsive dose of PTZ.; type: functional
Mus musculus [9] = test: Inverse agonist activity was evaluated by Mouse pentylenetetrazole (PTZ) proconvulsant activity test at 11.71-22.28 mg/kg by administering 75 mg/kg convulsive dose of PTZ, 1 hr after oral administration of test compound; type: functional; how it was run: as §1
Mus musculus [10] = test: Inverse agonist activity was evaluated by Mouse pentylenetetrazole (PTZ) proconvulsant activity test; at 3.64-18.28 mg/kg by peroral administration of 90 mg/kg convulsive dose of PTZ.; type: functional; settings: route oral
Mus musculus [11] = test: Inverse agonist activity was evaluated by Mouse pentylenetetrazole (PTZ) proconvulsant activity test at 22.39-75 mg/kg by peroral administration of 90 mg/kg convulsive dose of PTZ.; type: functional; settings: route oral
Mus musculus [12] = test: Inverse agonist activity was evaluated by Mouse pentylenetetrazole (PTZ) proconvulsant activity test at 50 mg/kg by administering 75 mg/kg convulsive dose of PTZ, 1 hr after oral administration of test compound; type: functional; how it was run: as §1
Mus musculus [13] = test: Inverse agonist activity was evaluated by mouse pentylenetetrazole (PTZ) proconvulsant activity test; by administering 75 mg/kg convulsive dose of PTZ, 1 hr after oral administration of test compound; In active to 10 iv; type: functional, organism-based; design: dose 75 mg/kg; how it was run: as §1
Mus musculus [14] = test: Inverse agonist activity was evaluated by mouse pentylenetetrazole (PTZ) proconvulsant activity test at 6.7-16.7 mg/kg by peroral administration of 90 mg/kg convulsive dose of PTZ; type: functional; settings: route oral
Mus musculus [15] = test: Inverse agonist activity was evaluated by mouse pentylenetetrazole (PTZ) proconvulsant activity test; by peroral administration of 90 mg/kg convulsive dose of PTZ; inactive to 10 mg/kg administered intravenously; type: functional, organism-based
Mus musculus [16] = test: Inverse agonist activity was evaluated by Mouse pentylenetetrazole (PTZ) proconvulsant activity test at 3.53-11.93 mg/kg by peroral administration of 90 mg/kg convulsive dose of PTZ.; type: functional; settings: route oral
Mus musculus [17] = test: Inverse agonist activity was evaluated by Mouse pentylenetetrazole (PTZ) proconvulsant activity test at 4.54-12.28 mg/kg by administering 75 mg/kg convulsive dose of PTZ, 1 hr after oral administration of test compound; type: functional; how it was run: as §1
Mus musculus [18] = test: Inverse agonist activity was evaluated by Mouse pentylenetetrazole (PTZ) proconvulsant activity test; at 7.7-119.81 mg/kg by peroral administration of 90 mg/kg convulsive dose of PTZ.; type: functional; settings: route oral
Mus musculus [19] = test: Inverse agonist activity was evaluated by Mouse pentylenetetrazole (PTZ) proconvulsant activity test at 28.18 mg/kg by administering 75 mg/kg convulsive dose of PTZ, 1 hr after oral administration of test compound; type: functional; how it was run: as §1
Mus musculus [20] = test: Agonist activity was evaluated by mouse pentylenetetrazole (PTZ) convulsant test after p.o. administration; settings: po
Mus musculus [21] = test: Inverse agonist activity was evaluated by mouse pentylenetetrazole (PTZ) proconvulsant activity test; by administering 75 mg/kg convulsive dose of PTZ, 1 hr after oral administration of test compound; type: functional; how it was run: as §1
Mus musculus [22] = test: Inverse agonist activity was evaluated by mouse pentylenetetrazole (PTZ) proconvulsant activity test; by peroral administration of 90 mg/kg convulsive dose of PTZ.; type: functional; settings: route oral
Mus musculus [23] = test: Inverse agonist activity was evaluated by Mouse pentylenetetrazole (PTZ) proconvulsant activity test; by peroral administration of 90 mg/kg convulsive dose of PTZ.; type: functional; settings: route oral
Mus musculus [24] = test: Inverse agonist activity was evaluated by Mouse pentylenetetrazole (PTZ) proconvulsant activity test 9.76-20.68 mg/kg by peroral administration of 90 mg/kg convulsive dose of PTZ.; type: functional; settings: route oral

Compound	pKi [4]	ED50 (Mus musculus [5]) [mg/kg]	further results
O=C1C2C=Nc3ccccc3C2=NN1c1ccccc1 (stereo not given) [CGS-8216]			ED50 (Mus musculus [1]): 25 mg/kg
Fc1cccc2[nH]cc3nc(-c4ccon4)nc-3c12	8.47		ED50 (Mus musculus [2]): 35.7 mg/kg; ED50 (Mus musculus [3]): 21.2 mg/kg
Cc1cc(-c2nc3c4c(ncc3[nH]2)CCCC4)on1	8.66	8.12	
Cc1cc(-c2nc3c(cnc4cccc(Cl)c43)[nH]2)on1	7.86	8.53	
c1cc(-c2nc3c4c(ncc3[nH]2)CCCCC4)no1	8.28		Animals affected (Mus musculus [6]): inactive; ED50 (Mus musculus [7]): inactive
Fc1cccc2c1ncc1[nH]c(-c3ccon3)nc12	7.40		Animals affected (Mus musculus [8]): 37.5%
COc1ccc2c3nc(-c4ccon4)nc-3c[nH]c2c1	8.14		ED50 (Mus musculus [9]): 16.2 mg/kg; ED50 (Mus musculus [10]): 8.77 mg/kg
COc1ccc2[nH]cc3nc(-c4cc(C)no4)nc-3c2c1	9.05	21.6	
COc1ccc2[nH]cc3nc(-c4ccon4)nc-3c2c1	9.30		ED50 (Mus musculus [11]): 31.5 mg/kg; Animals affected (Mus musculus [12]): 25%
Cc1cc(-c2nc3c(cnc4ccc(Cl)cc43)[nH]2)on1	9.30	10.6	
Clc1ccc2c3nc(-c4ccon4)nc-3c[nH]c2c1	8.46	27.2	
c1ccc(-c2nc3c(cnc4ccccc43)[nH]2)cc1	7.66		
Cc1cc(-c2nc3c4c(ncc3[nH]2)CCC4)on1	7.84	5.97	
Cc1cc(-c2nc3c(cnc4ccccc43)[nH]2)on1	9.05	5.89	
Cc1cc(-c2nc3c(cnc4cc(Cl)ccc43)[nH]2)on1	7.73	29.8	
Cc1cc(-c2nc3c(cnc4cccc(F)c43)[nH]2)on1	8.31	4.86	
c1ccc2c(c1)ncc1[nH]c(-c3ccon3)nc12	9.22		ED50 (Mus musculus [13]): inactive; ED50 (Mus musculus [14]): 10.1 mg/kg
c1ccc2c(c1)ncc1[nH]c(-c3ccno3)nc12	9.00		ED50 (Mus musculus [1]): 1.94 mg/kg; ED50 (Mus musculus [6]): inactive; ED50 (Mus musculus [7]): inactive
COc1ccc2c3nc(-c4cc(C)no4)nc-3c[nH]c2c1	8.02		ED50 (Mus musculus [1]): 46.2 mg/kg; Animals affected (Mus musculus [6]): inactive; ED50 (Mus musculus [7]): inactive
Clc1ccc(-c2nc3c(cnc4ccccc43)[nH]2)cc1	6.57		

Compound	pKi [4]	ED50 (Mus musculus [5]) [mg/kg]	further results
Clc1cccc2c1ncc1[nH]c(-c3ccon3)nc12	6.28		ED50 (Mus musculus [7]): inactive; Animals affected (Mus musculus [15]): inactive
CCc1cc(-c2nc3c(cnc4ccccc43)[nH]2)on1	8.92	13.5	
Cc1cc(-c2nc3c(cnc4ccccc43)[nH]2)no1	9.05	16.4	
c1cc(-c2nc3c4c(ncc3[nH]2)CCCC4)no1	8.92		ED50 (Mus musculus [7]): inactive; Animals affected (Mus musculus [15]): inactive
Cc1cc(-c2nc3c(cnc4c(Cl)cccc43)[nH]2)on1			Animals affected (Mus musculus [6]): inactive; ED50 (Mus musculus [7]): inactive
Cc1cc(-c2nc3c4c(ncc3[nH]2)CCCCC4)on1	7.81	12.4	
Clc1cccc2[nH]cc3nc(-c4ccon4)nc-3c12	8.11		ED50 (Mus musculus [16]): 5.95 mg/kg; ED50 (Mus musculus [17]): 7.21 mg/kg
Cc1cc(-c2nc3c4c(ncc3[nH]2)CCOC4)on1	8.48	11.2	
Fc1ccc2[nH]cc3nc(-c4ccon4)nc-3c2c1	9.10		ED50 (Mus musculus [18]): 16.5 mg/kg; ED50 (Mus musculus [19]): 64.1 mg/kg
CN1C(=O)CN=C(c2ccccc2)c2cc(Cl)ccc21 [DIAZEPAM]			ED50 (Mus musculus [20]): 0.67 mg/kg
CCc1cc(-c2nc3c(cnc4ccccc43)[nH]2)no1	8.96	19.2	
c1cc(-c2nc3c4c(ncc3[nH]2)CCC4)no1	8.28		ED50 (Mus musculus [21]): 9.22 mg/kg; ED50 (Mus musculus [22]): 4.72 mg/kg
Cc1cc(-c2nc3c(cnc4ccc(F)cc43)[nH]2)on1	8.96	5.41	
c1csc(-c2nc3c[nH]c4ccccc4c-3n2)c1	8.77		
Cc1cc(-c2nc3c(cnc4c(F)cccc43)[nH]2)on1	6.52		ED50 (Mus musculus [7]): inactive
Fc1ccc2c3nc(-c4ccon4)nc-3c[nH]c2c1	9.05	39.9	
c1cc(-c2nc3c[nH]c4c(c-3n2)COCC4)no1	8.57		ED50 (Mus musculus [1]): 25 mg/kg; ED50 (Mus musculus [23]): 19.6 mg/kg
Cc1cc(-c2nc3c(cnc4ccccc43)[nH]2)cs1	8.35		
Cc1cc(-c2nc3c(cnc4cc(F)ccc43)[nH]2)on1	8.85	5.15	
Clc1ccc2[nH]cc3nc(-c4ccon4)nc-3c2c1	9.10		ED50 (Mus musculus [24]): 14.2 mg/kg; Animals affected (Mus musculus [12]): 25%
